Results on four compounds are retold here after ChEMBL document CHEMBL1629494, “New amino acid esters of salicylanilides active against MDR-TB and other microbes” (Eur J Med Chem, 2010).

Converted amounts (≈) assume the structure as drawn.

One may read the MIC as the least concentration at which growth counts as inhibited. Higher therefore signals weaker potency.

What all share (type): functional
Assay [1] concerns Mycobacterium tuberculosis. Briefly: Antimycobacterial activity against extensively drug resistant Mycobacterium tuberculosis Praha 1 after 14 days by micromethod. Particulars: Praha 1, 336 h. Summed up: (§1)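 Clinical MDR/XDR M. tuberculosis strains, all resistant to INH, RIF, rifabutine and streptomycin, some with further resistances. Tested by the MIC micromethod across a concentration series descending from 1000.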

The subject of assay [2] is Mycobacterium tuberculosis. In words: Antimycobacterial activity against multidrug-resistant Mycobacterium tuberculosis 53/2009 after 21 days by micromethod. The conditions noted are these: 53/2009, 504 h. The procedure, abridged:
(§2)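 MDR M. tuberculosis strains, all resistant to INH, RIF, rifabutine and streptomycin (9449/2007 to these four). Micromethod with compounds added as DMSO solutions in a twofold series from 1000 μmol/L downward; lowest level used 1 μmol/L. Incubated at 37 °C and read at 14 and 21 days; MIC is the lowest concentration giving growth inhibition.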

Assay [3] deals with Mycobacterium tuberculosis. In words: Antimycobacterial activity against extensively drug resistant Mycobacterium tuberculosis Praha 131 after 14 days by micromethod. The conditions noted are these: Praha 131, 336 h. The procedure, abridged:
as §1

Assay [4] is described as follows: Selectivity index, ratio of IC50 for human PBMC to MIC for multidrug-resistant Mycobacterium tuberculosis 362/1998. Summed up:
(§3)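 SI = PBMC IC50 (MTT cytotoxicity) divided by the MIC against the named M. tuberculosis strain. MIC taken after 14 days of incubation at 37 °C by the micromethod.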

Assay [5] concerns Mycobacterium tuberculosis. Briefly: Antimycobacterial activity against extensively drug resistant Mycobacterium tuberculosis Praha 131 after 21 days by micromethod. The conditions noted are these: Praha 131, 504 h. The procedure, abridged:
as §1

Assay [6] can be described thus: Selectivity index, ratio of IC50 for human PBMC to MIC for multidrug-resistant Mycobacterium tuberculosis 53/2009. The procedure, abridged: as §3
The subject of assay [7] is Mycobacterium tuberculosis. Briefly: Antimycobacterial activity against multidrug-resistant Mycobacterium tuberculosis 357/2005 after 14 days by micromethod. The conditions noted are these: 357/2005, 336 h. Summed up: as §1
Assay [8] concerns Mycobacterium tuberculosis. Briefly: Antimycobacterial activity against extensively drug resistant Mycobacterium tuberculosis Praha 1 after 21 days by micromethod. Particulars: Praha 1, 504 h. The procedure, abridged:
as §1

Assay [9] deals with Mycobacterium tuberculosis. In words: Antimycobacterial activity against multidrug-resistant Mycobacterium tuberculosis 9449/2007 after 21 days by micromethod. Particulars: 9449/2007, 504 h. The procedure, abridged: as §2
The nature of assay [10]: Selectivity index, ratio of IC50 for human PBMC to MIC for multidrug-resistant Mycobacterium tuberculosis 357/2005. The procedure, abridged:
as §3

Assay [11] has as its system Mycobacterium tuberculosis. Briefly: Antimycobacterial activity against multidrug-resistant Mycobacterium tuberculosis 362/1998 after 21 days by micromethod. Particulars: 362/1998, 504 h. The procedure, abridged: as §1
In assay [12] the test system is Mycobacterium tuberculosis. In words: Antimycobacterial activity against multidrug-resistant Mycobacterium tuberculosis 357/2005 after 21 days by micromethod. The conditions noted are these: 357/2005, 504 h. The procedure, abridged:
as §1

Assay [13] concerns Mycobacterium tuberculosis. In words: Antimycobacterial activity against multidrug-resistant Mycobacterium tuberculosis 362/1998 after 14 days by micromethod. The conditions noted are these: 362/199, 336 h. Summed up:
as §1

Assay [14] in a line: Selectivity index, ratio of IC50 for human PBMC to MIC for multidrug-resistant Mycobacterium tuberculosis 9449/2007. Summed up:
as §3

Assay [15] deals with Mycobacterium tuberculosis. In words: Antimycobacterial activity against multidrug-resistant Mycobacterium tuberculosis 53/2009 after 14 days by micromethod. Particulars: 53/2009, 336 h. The procedure, abridged: as §1
Assay [16] relates to Mycobacterium tuberculosis. In words: Antimycobacterial activity against multidrug-resistant Mycobacterium tuberculosis 9449/2007 after 14 days by micromethod. The conditions noted are these: 9449/2007, 336 h. Summed up:
as §2

As to `CC(=O)N[C@@H](Cc1ccccc1)C(=O)Oc1ccc(Cl)cc1C(=O)Nc1ccc(Cl)c(Cl)c1`, the MIC in assay [1] was 1 µM (≈ 0.506 µg/mL); in assay [2], 2 µM (≈ 1.01 µg/mL); in [3], 2 µM (≈ 1.01 µg/mL); in [5], 2 µM (≈ 1.01 µg/mL); in assay [7] it was 2 µM (≈ 1.01 µg/mL); in assay [8], 2 µM (≈ 1.01 µg/mL). Further, the MIC came to 4 µM (≈ 2.02 µg/mL) in [9]; 2 µM (≈ 1.01 µg/mL) in assay [11]; 2 µM (≈ 1.01 µg/mL) in assay [12]; 1 µM (≈ 0.506 µg/mL) in assay [13]; 1 µM (≈ 0.506 µg/mL) in [15]; 2 µM (≈ 1.01 µg/mL) in assay [16]. In addition, the “Selectivity Index” value in assay [4], in assay [6], in [10] and in [14] was 22 in each case.

Regarding `CC(=O)N[C@@H](Cc1ccccc1)C(=O)Oc1ccc(Cl)cc1C(=O)Nc1ccc(C(F)(F)F)cc1`, the MIC in assay [1] amounted to 1 µM (≈ 0.505 µg/mL); in assay [2] it was 1 µM (≈ 0.505 µg/mL); in assay [3], 1 µM (≈ 0.505 µg/mL); in [5], 2 µM (≈ 1.01 µg/mL); in [7], 1 µM (≈ 0.505 µg/mL); in assay [8] it was 2 µM (≈ 1.01 µg/mL). The MIC in assay [9] is 2 µM (≈ 1.01 µg/mL); in assay [11], 1 µM (≈ 0.505 µg/mL); in assay [12], 2 µM (≈ 1.01 µg/mL); in [13], 1 µM (≈ 0.505 µg/mL); in assay [15], 1 µM (≈ 0.505 µg/mL); in assay [16], 2 µM (≈ 1.01 µg/mL). Also, the “Selectivity Index” value in [4], in assay [6], in assay [10] and in [14] was 6.1 throughout.

Regarding `CC(=O)N[C@@H](Cc1ccccc1)C(=O)Oc1ccc(Br)cc1C(=O)Nc1ccc(C(F)(F)F)cc1`, the MIC was found to be 1 µM (≈ 0.549 µg/mL) in assay [1]; 2 µM (≈ 1.1 µg/mL) in assay [2]; 2 µM (≈ 1.1 µg/mL) in [3]; 2 µM (≈ 1.1 µg/mL) in assay [5]; 2 µM (≈ 1.1 µg/mL) in assay [7]; 2 µM (≈ 1.1 µg/mL) in assay [8]. The MIC in [9] is 2 µM (≈ 1.1 µg/mL); in assay [11] it was 1 µM (≈ 0.549 µg/mL); in assay [12], 2 µM (≈ 1.1 µg/mL); in assay [13] it was 1 µM (≈ 0.549 µg/mL); in assay [15], 1 µM (≈ 0.549 µg/mL); in [16] it was 1 µM (≈ 0.549 µg/mL). Further, the “Selectivity Index” value in [4], in assay [6], in assay [10] and in [14] was 24.1 in each case.

With `NNC(=O)c1ccncc1` [ISONIAZID], the MIC in [1], in assay [2], in assay [3], in [5], in assay [7] and in assay [8] was 14.6 µM (≈ 2 µg/mL) throughout. For the same compound, the MIC was 58.3 µM (≈ 8 µg/mL) in [9]; 14.6 µM (≈ 2 µg/mL) in [11]; 14.6 µM (≈ 2 µg/mL) in assay [12]; 14.6 µM (≈ 2 µg/mL) in assay [13]; 14.6 µM (≈ 2 µg/mL) in assay [15]; 58.3 µM (≈ 8 µg/mL) in assay [16].
